Source: PubChem
S100A4 MyoIIA = S100A4-myosin IIA interaction inhibition | inhibition, % at 10.7 µM | actives 0.14% (n = 360,000) | S100A4/TAMRA-MyoIIA peptide fluorescence polarization;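 active = mean inhibition of at least 70% across replicates, with every replicate also reaching that level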
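Test system: S100A4 monomer protein. Medium: HEPES buffer with Ca2+, pH 7.2. Reagent: fluorescent myosin IIA peptide, 5 nM. Compound dosing: single-point compound testing. Timing: 5 min between mix addition and reading. Benchmarks: DMSO neutral and TFP positive wells.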
SIRT5 inh = sirtuin-5 (human) deacylase inhibition; Q9NXA8; Purified SirT5, succinyl-peptide AMC, trypsin-coupled fluorescence; inhibition, % at 15 µM; actives 1.1% (n = 330,000); AID 652115; in the data active = inhibition above about 15%
Ecoli rRNA inh = inhibitors of bacterial rRNA selective over humanized ribosomes; actives 1.6% (n = 350,000); E. coli WT GFP vs humanized-ribosome RFP mutants, fluorescence, 24 h; hits give low values; DMSO median 0, no signal -100; GFP signal change (wild-type ribosome), % (concentration not given with the values);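 active = significant combined selectivity score with lowered wild-type GFP, culture density cut under 30%, mutant RFP and density less affected; inactive = any of these conditions unmet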
CFTR F508del cor = CFTR F508del correction in bronchial cells | actives 0.36% (n = 350,000) | AID 720511 | activity (quench increase), % at 7.58 µM | CFBE cells, YFP halide quenching; stimulated with forskolin plus potentiator P3; % fluorescence drop versus neutral controls;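 active = mean added fluorescence quench of at least 8% versus neutral control, with both replicates also reaching 8%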;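 note: cells transiently co-express mutant CFTR-F508del with the halide-sensitive YFP; corrector assay measuring rescue of mutant channel to the surface after 24 h compound exposure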
ERAP1 inh = ERAP1 (human) enzyme inhibition | recombinant ERAP1, Leu-AMC fluorescence, 60 min | inhibition, % at 10.7 µM | actives 0.15% (n = 340,000);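 active = mean replicate inhibition of at least 30%, or all replicates individually reaching that 30% level; inactive = mean below 30% and not every replicate reaching it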;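 note: 0% = neutral control wells and 100% = L-leucinethiol positive control wells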
Target sequence (Q9NZ08 whole entry, looked up): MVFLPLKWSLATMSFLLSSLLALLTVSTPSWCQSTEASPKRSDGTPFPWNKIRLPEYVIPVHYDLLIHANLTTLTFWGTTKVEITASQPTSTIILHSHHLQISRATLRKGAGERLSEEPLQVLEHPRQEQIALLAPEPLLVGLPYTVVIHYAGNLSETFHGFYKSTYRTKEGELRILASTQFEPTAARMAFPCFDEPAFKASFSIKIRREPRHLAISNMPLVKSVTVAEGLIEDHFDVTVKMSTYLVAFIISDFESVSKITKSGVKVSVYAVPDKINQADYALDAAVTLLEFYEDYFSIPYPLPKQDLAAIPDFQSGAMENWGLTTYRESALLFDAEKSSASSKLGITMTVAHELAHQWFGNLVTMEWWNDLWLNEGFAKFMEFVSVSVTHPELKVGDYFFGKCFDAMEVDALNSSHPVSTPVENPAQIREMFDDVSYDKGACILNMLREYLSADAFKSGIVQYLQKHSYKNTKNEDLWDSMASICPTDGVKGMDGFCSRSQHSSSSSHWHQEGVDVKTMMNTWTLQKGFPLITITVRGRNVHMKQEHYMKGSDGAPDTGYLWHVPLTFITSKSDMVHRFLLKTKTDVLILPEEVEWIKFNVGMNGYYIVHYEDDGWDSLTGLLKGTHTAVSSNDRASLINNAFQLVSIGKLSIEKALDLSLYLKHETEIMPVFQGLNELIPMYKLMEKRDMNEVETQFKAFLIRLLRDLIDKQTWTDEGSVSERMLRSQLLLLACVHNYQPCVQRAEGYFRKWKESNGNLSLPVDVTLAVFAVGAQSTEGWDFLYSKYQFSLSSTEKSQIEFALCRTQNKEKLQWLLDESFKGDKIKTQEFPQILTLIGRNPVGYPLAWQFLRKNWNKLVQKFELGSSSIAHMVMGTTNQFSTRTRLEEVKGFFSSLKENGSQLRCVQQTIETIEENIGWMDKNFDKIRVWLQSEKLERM
An asterisk follows results filed as active; nt = not tested or not shown; ! = not confirmed by another sample. The list is not random: actives were taken first. Their share in the collection is about 3.1%.

SMILES | S100A4 MyoIIA | SIRT5 inh | Ecoli rRNA inh | CFTR F508del cor | ERAP1 inh
C[C@H]1CN([C@@H](C)CO)S(=O)(=O)c2ccc(C3=CCCCC3)cc2O[C@@H]1CN(C)C(=O)c1ccc(F)cc1 | 15 | 16* | -9 | -3 | 5
C[C@@H]1CN([C@@H](C)CO)C(=O)c2cc(NC(=O)CCCCCC(=O)Nc3ccccc3N)ccc2O[C@H]1CN(C)Cc1ccccc1 | -49 | 21* | -2 | -4 | -2
COc1ccc(-n2c(C)c(C(C)=O)c3cc(OC(C)=O)ccc32)cc1 | -3 | 1 | -24* | 0 | 0
COc1ccccc1-c1ccc2c(c1)O[C@@H](CN(C)S(=O)(=O)c1ccc(F)cc1)[C@@H](C)CN([C@@H](C)CO)S2(=O)=O | -3 | 23* | -5 | 2 | -4
CCc1nc(Nc2ccccc2)c2nnn(Cc3ccccc3)c2n1 | -4 | -4 | -30* | 3 | 1
CC(C)c1ccc(NC(=O)CNCC(c2ccccc2)N(C)C)cc1 (stereo unspecified) | 1 | 17* | 12 | -1 | -3
COc1ccc(NC(=O)Cn2nnc(-c3ccccc3N)n2)cc1OC | -1 | nt | -10 | nt | 0
CC1(C)Cc2c(ccc3ccccc23)C2=C(C(=O)N3CCCC3)C(=O)C(=O)N21 | -10 | nt | -26* | 6 | -1
O=C(Nc1cccc(Cl)c1)N[C@H]1CC[C@H](CCNC(=O)C2CCCC2)O[C@@H]1CO | 1 | 2 | -4 | 1 | 4
CCC(=O)N(C)C[C@@H]1Oc2cc(-c3ccccc3C)ccc2S(=O)(=O)N([C@H](C)CO)C[C@H]1C | -4 | 1 | -2 | 3 | 1
CC(=O)N1[C@H](CO)[C@H](c2ccc(-c3cncnc3)cc2)[C@@H]1CN(C)C(=O)C1CC1 | -42 | -3 | 2 | 2 | 1
Cc1ccc(S(=O)(=O)N2C[C@H]3[C@H]4C(=O)N(c5ccccc5)C(=O)[C@H]4C[C@H](OC(=O)Nc4c(C)noc4C)[C@@]3(O)C2)cc1 | -2 | -3 | -2.8* | 1 | -9
COc1cc(S(=O)(=O)Nc2ccc(C)cc2)ccc1N=Cc1c(C)[nH]n(-c2ccc(C)cc2)c1=O | 1 | -2 | 12 | 1 | -5
COc1cccc(C(=O)Nc2ccc3c(c2)OC[C@@H](C)N(C(=O)C2CCCC2)C[C@@H](C)[C@H](OC)CN(C)C3=O)c1 | -5 | 3 | -1 | -1 | 0
Cc1ccc(S(=O)(=O)Nc2ccc3c(c2)C(=O)N([C@H](C)CO)C[C@H](C)[C@H](CN(C)Cc2ccc(C(F)(F)F)cc2)OCCCC[C@H](C)O3)cc1 | 5 | 32* | 1 | 5 | 2
CC=Cc1ccc2n(c1=O)C[C@H]1[C@H](CO)[C@@H](C(=O)NCCc3ccncc3)[C@@H]2N1CCC(F)(F)F (mixture of isomers) | nt | nt | 4 | nt | nt
CCSC(=O)N1c2ccc(OC)cc2C=CC1C#N (stereo unspecified) | -1 | nt | -10 | 15* | 3
C[C@H]1CN([C@@H](C)CO)S(=O)(=O)c2ccc(C#CC3CCCCC3)cc2O[C@@H]1CN(C)Cc1cccnc1 | -7 | 18* | nt | 3 | -1
CC(C)NC(=O)N[C@H]1CC[C@H](CCN)O[C@@H]1CO | -19 | -1 | 4 | 5 | -1
CCOC(=O)c1ccc2c(c1)n(CC)c(C)[n+]2CC | -17 | 0 | 17 | -3 | 14
C[C@@H]1CN([C@@H](C)CO)S(=O)(=O)c2ccc(-c3cccc(C#N)c3)cc2O[C@@H]1CN(C)C(=O)c1ccc(F)cc1 | 131*! | 3 | -1 | -2 | 1
CCC(=O)N(C)CCc1cc2c(c(OC)c1/C=N/NS(=O)(=O)c1ccc(C)cc1)OCO2 | 1 | -2 | -25* | 1 | -4
CCOc1cc(/C=C(\C#N)C(=O)Nc2cccc(C(=O)O)c2)cc(Br)c1OC(=O)c1ccc(OC)cc1 | -27 | 8 | -33* | 1 | -15
CC(=O)n1cc([C@H]2C=C(C(=O)N3CCCCCCC3)O[C@@H](OCCCCO)C2)c2ccccc21 | -5 | 0 | nt | 0 | 2
CC(C)NC(=O)C(=O)Nc1ccc2c(c1)N(S(=O)(=O)c1cccs1)CCC2 | 4 | 0 | -18* | -1 | -2
SMILES | S100A4 MyoIIA | SIRT5 inh | Ecoli rRNA inh | CFTR F508del cor | ERAP1 inh
COc1ccc(CN(C)C[C@@H]2Oc3ccc(NC(=O)CCC(F)(F)F)cc3CC(=O)N([C@@H](C)CO)C[C@@H]2C)cc1 | 4 | -3 | 0 | 1 | 1
O=C(CC1Sc2ccccc2NC1=O)Nc1cccc(C(=O)O)c1 (stereo unspecified) | -5 | 3 | 19 | -3 | -2
COc1ccc(C=C2CCc3ccccc3C2=O)cc1 | 3 | 1 | -15 | 2 | 4
CCc1ccccc1C1C(=O)c2ccccc2C1=O | 1 | 10 | 5 | -1 | nt
O=C(NC[C@H]1[C@H](c2ccccc2)[C@H](CO)N1CC1CCCC1)c1ccccc1 | -3 | 1 | 3 | 3 | 1
O=C(NCc1cccs1)c1cc(-c2ccccc2)nn1CC1CC(c2cccc([N+](=O)[O-])c2)=NO1 (stereo unspecified) | 2 | nt | 6 | 8.6* | -1
O=C(NNC(=O)c1sc2ccccc2c1Cl)Nc1ccc(Cl)cc1 | 0 | 1 | -20* | nt | 2
COc1ccc(Cn2c(=O)c3[nH]cnc3n(-c3ccc(C)cc3)c2=O)cc1 | -2 | -2 | -20* | 1 | -2
Cc1cccc(C)c1NC(=S)N(Cc1ccccc1)Cc1cccs1 | -2 | -1 | -21* | -3 | -2
N#CC1=C2SCC(O)(c3ccccc3)N2C(=O)CC1c1cccs1 (stereo unspecified) | 1 | 0 | -37* | 7 | 4
CCCNC(=O)N1CC2(CCN(S(=O)(=O)c3cccc(OC)c3)CC2)c2c(n(C)c3cc(OC)ccc23)[C@H]1CO | 7 | 2 | -3 | -1 | 0
O=C(C[C@@H]1CC[C@H]2[C@@H](COC[C@@H](O)CN2Cc2cccc(Cl)c2)O1)NCc1cccc(F)c1 | 5 | -3 | -4 | 0 | 0
CN(C)c1cccc(C(=O)Nc2ccc3nc4n(c(=O)c3c2)CCCCC4)c1 | -2 | nt | -26* | 3 | nt
CCOc1ccccc1-c1nc(C(N)=O)c2[nH]c(=O)n(-c3ccc(F)cc3)c2n1 | -10 | -3 | 13 | -1 | -4
COc1ccccc1-c1ccc([C@@H]2[C@@H]3CN(S(=O)(=O)c4ccc(-c5ccccc5)cc4)C[C@H]2N3)cc1 | 16 | 21* | -56 | -1 | -5
CN(C)c1cccc2c1c(NC(=O)Nc1ccccc1)nn2C | -4 | -1 | -18* | 0 | 2
CC1CC(Nc2ccccc2)c2ccccc2N1C(=O)c1ccco1 (stereo unspecified) | 0 | 7 | -28* | 2 | nt
Oc1ccc(Cl)cc1C1=NNC(c2cccs2)C1 (stereo unspecified) | -2 | 1 | -55 | 1 | -4
CC(C)NC(=O)Nc1ccc2c(c1)C(=O)N([C@H](C)CO)C[C@H](C)[C@@H](CN(C)C(=O)c1ccccc1)OCCCC[C@@H](C)O2 | -10 | 0 | 1 | 0 | -4
CCOC(=O)C1=C(C)N(C)C(=S)NC1c1cccc(Cl)c1Cl (stereo unspecified) | -5 | 1 | -24* | -4 | -5
C[C@H](CO)N1C[C@H](C)[C@H](CN(C)C(=O)NC2CCCCC2)Oc2c(NS(=O)(=O)c3ccc(F)cc3)cccc2C1=O | 7 | nt | -8 | -2 | -6
CCCCNS(=O)(=O)c1ccc(OCC(=O)OC)cc1 | -2 | -1 | 15 | 0 | 1
